Hits are enriched below; roughly 3.1% of the tested compounds scored in any of these assays.
Env fusion inh: inhibitors of HIV-1 Env-driven cell-cell fusion, primary screen, HeLa-JRFL effector, CEM21 target cells, luciferase; inhibition, % at 12.3 µM; hit rate 1.1% among 360,000; AID 651610, 2012;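 active = mean replicate inhibition score of at least 50 and every replicate individually at or above 50; inconclusive = only one of the two criteria met; inactive = mean below 50 and not all replicates reaching 50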;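 also: 0% = plate neutral controls and 100% = maraviroc near 300 nM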
Cneo AK release: Cryptococcus neoformans cell lysis inducers, primary screen, AK release luminescence, single concentration; AID 651654, 2012; lysis activity, % at 15 µM; C. neoformans lysis, adenylate kinase release luminescence, 4 h; normalised: neutral wells 0, clomiphene wells 100; hit rate 0.2% among 360,000;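 active = mean lysis activity across replicates of at least 80%, whatever share of replicates individually reach that level; inactive = mean lysis activity below 80%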
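Test system: log-phase Cryptococcus neoformans yeast cells; Quantity: yeast cell density of 5 × 10^6 cells/mL; Buffer or medium: YPD; Doses: single compound concentration per well; Timing: 4 h at 37 °C static, read 1 h later; Measured by: AK luminescence; Read-out basis: lysis from increased AK signal; Control set: Clomiphene as positive control.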
rRNA inh HTS: reduced GFP signal of wild-type E. coli, primary screen, bacterial rRNA inhibitor project, GFP/RFP fluorescence, OD600, single point | E. coli WT GFP vs humanized-ribosome RFP mutants, 24 h; active compounds read low; DMSO median 0, no signal -100 | GFP signal change (wild-type ribosome), % (test concentration not listed) | hit rate 1.6% among 350,000;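 active = significant combined selectivity score with lowered wild-type GFP, culture density cut under 30%, mutant RFP and density less affected; inactive = any of these conditions unmet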
F508del corr: F508del CFTR correction, initial screen, CFBE line, single point; CFBE cells, YFP halide quenching; stimulated with forskolin plus potentiator P3; % fluorescence drop versus neutral controls; activity (quench increase), % at 7.58 µM; hit rate 0.36% among 350,000; AID 720511, 2013;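 active = mean added fluorescence quench of at least 8% versus neutral control, with both replicates also reaching 8%; inconclusive = only one of the mean or replicate conditions met; inactive = mean below 8% and not both replicates reaching 8%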;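 also: cells transiently co-express mutant CFTR-F508del with the halide-sensitive YFP; corrector assay measuring rescue of mutant channel to the surface after 24 h compound exposure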
GSIS activator: GLuc luminescence reporter in INS-1E cells, primary screen for activators of glucose-dependent secretion of insulin | hit rate 0.61% among 370,000 | activation, % at 16.6 µM | INS-1E GLuc reporter insulin secretion, 2-3 h | AID 743287, 2014;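 active = lowest replicate activation of at least 40%, so every replicate reaches that level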;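 also: 0% = median of neutral control wells and 100% = median of IBMX positive control wells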
miR122 inh: miR-122 Renilla sensor signal increase in Huh7, primary screen, miR-122 inhibitor project, cell-based, single point, plate reader. activation (reporter increase), % at 12.5 µM. hit rate 0.3% among 340,000. Huh7 miR-122 Renilla luciferase sensor, 48 h; neutral wells = 0, positive control = 100. AID 602342, 2012;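 active = mean replicate activation score at least 90 and every replicate individually at or above 90; inconclusive = only one of the two criteria met; inactive = neither criterion met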;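 also: higher luciferase means less miR-122 activity so hits act as miR-122 inhibitors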
* marks the source's active call; other numbers are inactive results; ? = inconclusive; . = no result given; ! = a repeat was not active; [ ] = another dose, or the depositor's remark.

SMILES | Env fusion inh | Cneo AK release | rRNA inh HTS | F508del corr | GSIS activator | miR122 inh
Cc1ccccc1-c1ccc([C@@H]2[C@@H](CO)N3C(=O)CN(C(=O)Nc4ccc(F)cc4)C[C@@H]23)cc1 | . | . | -19 | 0 | -16 | .
CC/C(=C/c1ccccc1)c1cccc2[nH]c3c(OC)cccc3c12 | 58* | -18 | 17 | 3 | 1 | .
Nc1ccc2nc(SCc3cccc(F)c3)sc2c1 | -64 | -2 | -31* | . | -4 | -10
CO[C@H](CN(C)C(=O)C1CC1)[C@H](C)CN(C(=O)Nc1ccc(C(F)(F)F)cc1)[C@@H](C)CO | 56*[16.7 µM] | 0 | -63 | 0 | -36 | .
Cn1nnnc1N=N/C(=N/Nc1ccccc1)c1ccccc1 | 27 | -1 | -3 | 13* | 11 | 31
COC(=O)N/N=C/c1ccc(OS(=O)(=O)c2ccc(C)cc2)c(OC)c1 | 21 | . | -28* | 1 | 1 | .
CCOC(=O)c1cc2c(C(F)(F)F)cc(-c3ccccc3)nc2o1 | 14 | . | . | . | . | .
CNC[C@@H]1Oc2ccc(NS(=O)(=O)c3ccc(Cl)cc3)cc2C(=O)N([C@@H](C)CO)C[C@H]1C | . | -43 | 6 | 2 | 23 | 1[16.7 µM]
Cc1nn(Cc2ccc(Cl)c(Cl)c2)c(C)c1NC(=O)c1noc2c1CCCCC2 | 56* | 1 | . | . | -36 | -2
Cc1ccccc1NC(=O)Nc1ccc2c(c1)C(=O)N(C)[C@@H]1CC[C@H](CC(=O)O)O[C@@H]1CO2 | -6[16.7 µM] | -2 | 1 | -1 | 6 | 12[16.7 µM]
Cc1ccc(Oc2coc3cc(O)ccc3c2=O)cc1 | -20 | -3 | -24* | -2 | 4 | -2
O=C(Nc1cccc2ccccc12)/C(=C/c1ccc([N+](=O)[O-])cc1)NC(=O)c1ccccc1 | -177 | -8 | . | . | . | 238*
C/C=C/c1ccc2c(c1)O[C@@H](CN(C)C(=O)C1CCCCC1)[C@@H](C)CN([C@@H](C)CO)S2(=O)=O | -4[16.7 µM] | . | -6 | -1 | -10 | .
CCCC#Cc1ccc2c(c1)O[C@H](CN(C)Cc1cccnc1)[C@@H](C)CN([C@H](C)CO)S2(=O)=O | -5[16.7 µM] | -1 | -8 | . | -9 | 63[16.7 µM]
COc1ccc(/C=N/NC(=O)C(C)n2nnc3ccccc32)cc1OC (stereo not given) | . | 1 | . | . | . | -4
O=C(NN(c1ccccc1)c1ccccc1)c1ccc([N+](=O)[O-])o1 | -10 | 0 | -29* | 3 | -6 | 0
O=[N+]([O-])c1ccc(N2CCC(=NOCc3ccc(Cl)cc3)CC2)cc1 | 75* | -2 | . | . | . | -14
O=C(NC1CCCCC1)c1n[nH]c2c1CCCCC2 | 69* | -8 | 1 | -2 | -15 | -7
C[C@H]1CN(C)C(=O)c2cccc(N)c2O[C@H]1CN(C)C(=O)OC(C)(C)C | . | . | 0 | . | -5 | .
O=C(N/N=C\c1c(O)ccc2ccccc12)c1cncc(Br)c1 | 21 | 4 | 5 | 35* | 8 | .
CN1CCN(C(=O)C[C@@H]2CC[C@H](NC(=O)c3ccc4c(c3)OCO4)[C@@H](CO)O2)CC1 | 7[16.7 µM] | 11 | -1 | 2 | 11 | -7[16.7 µM]
Cc1noc(C)c1S(=O)(=O)Nc1ccc2c(c1)C(=O)N([C@@H](C)CO)C[C@H](C)[C@H](CN(C)C(=O)Nc1cccc3ccccc13)O2 | . | 56 | -9 | -2 | -7 | -9[16.7 µM]
CCOC(=O)C1CCN(C2=NC(=O)/C(=C/c3ccc(OC)c(OC)c3)S2)CC1 | 14 | -1 | -30* | -1 | 11 | 0
CCCNC(=O)[C@H]1[C@H](CO)[C@H]2Cn3c(cccc3=O)[C@@H]1N2C(=O)Nc1cc(F)ccc1F | . | 88* | 2 | 0 | 11 | -2[16.7 µM]
CCCC#Cc1cnc2c(c1)C(=O)N([C@@H](C)CO)C[C@H](C)[C@@H](CN(C)Cc1ccccc1F)O2 | . | . | -32 | 4 | -10 | 7[16.7 µM]
SMILES | Env fusion inh | Cneo AK release | rRNA inh HTS | F508del corr | GSIS activator | miR122 inh
COC(=O)[C@]1(Cc2ccccc2)N[C@H](CN(C)C(=O)NC(C)C)[C@@H]2C(=O)N(C)C(=O)[C@@H]21 | 10 | 1 | 15 | -2 | 13 | .
CCCCC1(C2CCCC2)NC(=O)NC1=O (stereo not given) | . | 0 | 8 | 12* | 7 | .
O=C1CSC(c2cccc(O)c2)N1Cc1ccccc1 (stereo not given) | 5 | . | -14 | -1 | 42* | .
COC(=O)[C@]1(C)N[C@H](CN(C)S(=O)(=O)c2ccc(F)cc2)[C@@H]2C(=O)N(Cc3ccccc3)C(=O)[C@@H]21 | 3 | 3 | -1 | -6 | . | .
C[C@@H]1CCCCO[C@@H](CN(C)Cc2ccc(C(F)(F)F)cc2)[C@H](C)CN([C@H](C)CO)C(=O)c2cc(NC(=O)C3CCCCC3)ccc2O1 | 71*[16.7 µM] | 5 | 3 | 1 | -13 | -22[16.7 µM]
CCCCNS(=O)(=O)c1ccc2nc(SCC(=O)Nc3sccc3C#N)[nH]c2c1 | 12 | -4 | . | . | . | 202*
CC1(C)CC(N2CCCC2)=CC(=[N+]2CCCCCC2)C1 | 34 | . | -21* | 2 | -25 | .
CC(C)(C)C1CCc2onc(C(=O)NCc3ccc(F)cc3)c2C1 (stereo not given) | 76* | 3 | . | . | -9 | 1
Cc1c(CCOC(=O)c2cc([N+](=O)[O-])cc([N+](=O)[O-])c2)sc[n+]1CC(=O)c1ccccc1 | 5 | 0 | 6 | 1 | -5 | -5
COc1cc2c(cc1Cl)C(=O)C(F)(c1ccccc1)C(=O)N2 (stereo not given) | -7 | . | -29* | 0 | -17 | .
COc1ccc(S(=O)(=O)N(C)C[C@H]2Oc3ccc(NC(=O)Cc4cn(C)c5ccccc45)cc3CC(=O)N([C@H](C)CO)C[C@@H]2C)cc1 | -12[16.7 µM] | 3 | -4 | 0 | -13 | -9[16.7 µM]
COc1ccc(C(=O)NCc2cccnc2)cc1Br | -46 | 1 | . | . | . | -11
Cc1ccccc1N1C(=O)C(Cc2ccc(F)cc2)S/C1=C(\C#N)C(N)=O (stereo not given) | 14 | 1 | -31* | -1 | -2 | -6
O=C(Nc1ccc(F)cc1)Nc1cc(OCC(F)(F)F)cc(OCC(F)(F)F)c1 | 70* | . | . | . | 128* | .
CCOC(=O)c1cc2sccc2n1CC(=O)Nc1ccc(OC)cc1OC | . | 0 | 12 | -2 | -13 | 5
